Screening results as filed in PubChem BioAssay.
An excerpt weighted towards active compounds, which were near 0.85% of everything screened.
CRFR2-BP ag = agonists of human CRF-binding protein/CRF-R2 receptor complex; HEK293 CRF-R2/CRF-BP, calcium dye fluorescence (FLIPR); percent of saturating CRF peptide response; activation, % at 13.2 µM; hit rate 0.46% among 350,000;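 active = activation of at least 50%, plus an integration ratio under a set limit after plate pattern correction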;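 also: plate controls were neutral control wells without compound for no effect and CRF at EC100 for full effect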
V1aR counter = activates human V1a receptor in oxytocin agonist counter-screen; P37288; CHO-V1R cells, Fluo-8 calcium fluorescence, agonist mode; 0% DMSO, 100% 3 nM vasopressin; activation, % at 3 µM; hit rate 0.25% among 320,000;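 active = activation above the mean activation of all tested compounds plus 3 SD, per screening run, cut at about 20% in these data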;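 also: signal is peak over basal fluorescence ratio across a 100 second FLIPR read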
OXTR agonist = activates the human oxytocin receptor. P30559. CHO-OTR cells, Fluo-8 calcium fluorescence; normalized: DMSO 0%, oxytocin 100%. activation, % at 3 µM. hit rate 0.32% among 320,000;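 active = activation above the mean of all tested compounds plus 3 SD, cutoff set per screening run, cut at about 20% in these data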;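 also: peak over basal fluorescence ratio from a 100 s FLIPR kinetic read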
Target sequence (P30559 whole entry, looked up): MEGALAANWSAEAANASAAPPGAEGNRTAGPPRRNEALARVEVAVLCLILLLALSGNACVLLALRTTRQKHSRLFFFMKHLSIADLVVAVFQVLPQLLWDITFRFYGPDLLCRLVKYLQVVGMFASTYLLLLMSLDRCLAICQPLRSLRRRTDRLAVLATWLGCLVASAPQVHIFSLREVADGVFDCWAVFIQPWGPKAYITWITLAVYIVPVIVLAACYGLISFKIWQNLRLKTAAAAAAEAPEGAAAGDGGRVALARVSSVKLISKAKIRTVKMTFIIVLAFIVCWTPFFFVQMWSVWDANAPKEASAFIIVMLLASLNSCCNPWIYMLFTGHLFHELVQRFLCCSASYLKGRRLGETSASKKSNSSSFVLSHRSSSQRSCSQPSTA
TRPML3 ag = activates the human TRPML3 channel | Q8TDD5 | HEK293 TRPML3-YFP, Fluo-8 calcium fluorescence; 100% = the carbachol control signal | activation, % at 3 µM | hit rate 0.29% among 220,000 | AID 1448;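 active = activation above its plate's cutoff, the mean activation of the plate's test wells plus 3 SD, cut at about 12% in these data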;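 also: 0% = DMSO only wells and 100% = carbachol wells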
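Test system: TRPML3-YFP stable HEK293 cells. Doses: single point at 3 µM. Incubation: dye loading 1 h 37 °C then 30 min ambient, 125 s read. Signal: Fluo-8 calcium dye fluorescence, ex 470-495, em 515-575 nm. Measure: percent activation from peak-to-basal fluorescence ratio, scaled between DMSO and carbachol.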
TRPN1 ag = agonists of zebrafish TRPN1 channel. HEK293 zebrafish TRPN1-YFP, Fluo-8 calcium fluorescence; 100% = response to 87 µM carbachol. activation, % at 3 µM. hit rate 0.18% among 220,000. AID 1424;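 active = activation above its plate's cutoff, the mean activation of test wells on that plate plus 3 SD, cut at about 19% in these data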;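 also: 0% = DMSO alone and 100% = 87 µM carbachol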
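Assay system: Zebrafish TRPN1-YFP in HEK293 cells | Incubation: Dye loading 1 h at 37 °C, then 30 min room temperature | Measured by: Kinetic Fluo-8 fluorescence, ex 470-495, em 515-575 nm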
OXTR potentiator = potentiators of human oxytocin receptor; CHO-OTR cells, Fluo-8 calcium fluorescence, potentiator mode; 0% = oxytocin EC15, 100% = EC100; hit rate 0.061% among 320,000; activation, % at 3 µM; P30559;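 active = activation above that plate's cutoff, the mean activation of tested compounds plus 3 SD, cut at about 6.6% in these data, passing the limit was not always enough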;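 also: 100% uses oxytocin at 75 nM as the full agonist control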
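Measured by – Fluo-8 calcium dye fluorescence · Test system – human OTR in CHO cells · Dosing – one concentration, 3.0 µM compound · Controls – EC15 oxytocin alone as 0%, 75 nM oxytocin as 100% · Evaluation – normalized max/min fluorescence ratio, % activation · Timing – 6 min pre-incubation, 100 s read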
* marks the source's active call; other numbers are inactive results; x = not tested or not shown.

SMILES	CRFR2-BP ag	V1aR counter	OXTR agonist	TRPML3 ag	TRPN1 ag	OXTR potentiator
Cc1ccc(Nc2cc(C)nc3nc(C)nn23)cc1	-4.1	-1.2	-2.3	0.3	-0.9	12.5*
CC(C)C1Cc2c(sc(NC(=S)NC(=O)c3ccccc3)c2C#N)CO1 (configuration not stated)	1.4	0.7	0.0	1.2	-0.6	-10.2
COc1cc(/C=C2\SC(c3ccc(C)cc3)=NC2=O)ccc1O	50.2*	2.4	4.1	-0.3	1.2	-3.7
O=C(NCCc1ccc(Cl)cc1)C1COc2ccccc2O1 (configuration not stated)	-1.6	0.7	-0.9	x	x	-9.3
CCOc1cccc(-c2c(C(=O)N/N=C(\C)c3cccs3)nnn2-c2nonc2N)c1	1.5	35.9*	36.4*	x	x	-11.3
CC(=O)c1cccc(NC(=O)NC2CC(=O)N(c3ccc4c(c3)OCCO4)C2)c1 (configuration not stated)	0.7	-1.0	-0.5	x	x	-3.8
Cn1c2c(c(=O)n(C)c1=O)C(C(F)(F)F)(C(F)(F)F)N=C(c1ccc(Cl)cc1)N2	83.1*	8.1	14.1	20.4*	29.3*	-7.9
CCN(CCn1cccn1)C(=O)CCc1nnc(CCCc2ccccc2)o1	-1.1	0.4	0.0	26.5*	43.8*	-5.5
CCn1c(=O)c2c(nc(SCC(=O)N3CCC(C)CC3)n2C)n(C)c1=O	-2.0	1.9	4.6	x	x	-0.7
COC(=O)Cn1c(C)c(/C=C/c2cc[n+](C)cc2)c2ccccc21	39.3	x	x	x	x	x
Nc1nonc1-n1nnc(C(=O)N/N=C/c2cccnc2)c1CSc1ccccc1	-1.4	15.2	9.8	x	x	-6.7
Cc1ccc([N+](=O)[O-])cc1NC(=O)Nc1cccc(F)c1	12.4	x	x	10.7	23.9*	x
Nc1nc(Nc2cccc(F)c2)nc(NCCO)c1[N+](=O)[O-]	-1.2	-1.3	-2.5	-0.5	-1.1	12.2*
Cn1cccc1/C=C1\CCC/C(=C\c2cccn2C)C1=O	154.5*	44.2*	75.0*	0.6	-0.5	-13.8
Cc1ccc(O)c(C(=O)c2cc(C#N)c3nc4ccccc4n3c2)c1	66.4*	1.2	1.7	2.4	4.9	-6.0
COc1cccc(NC(=O)COC(=O)C2CCCCC2)c1	1.2	-0.4	0.0	x	x	-0.2
COc1cc(OC)cc(C(=O)OCC(=O)NCCCc2ccccc2)c1	0.9	-0.1	-1.6	x	x	-8.5
CC(N)=Nc1ccc([N+](=O)[O-])cc1	1.7	-0.4	0.5	0.2	0.7	-4.4
Cc1ccc2cccc(S(=O)(=O)N3CCCc4ccccc43)c2n1	87.5*	2.4	3.9	2.5	4.6	-15.8
CS(=O)(=O)c1ccc(Cl)c(NC(=O)CSc2nnc(-c3cccs3)n2N)c1	-0.9	-0.8	0.3	x	x	-3.9
Cc1ccccc1N1C(=O)c2cccc3c(N(C)CCO)ccc(c23)C1=O	158.9*	23.6*	24.9*	17.9*	25.8*	-15.2
COc1ccc(C)cc1NC(=O)Cc1csc(NC(=O)Nc2ccccc2OC)n1	-1.7	x	x	x	x	x
CCOc1cc(/C=N\NC(=O)C2C(=O)NCC2c2ccccc2)ccc1OC (configuration not stated)	56.1*	0.6	0.7	1.4	0.7	-2.1
CCOC(=O)Cc1csc(NC(=O)c2cc(-c3ccncc3)nc3ccccc23)n1	-1.1	-1.2	-2.1	x	x	-3.3
CCOCCCn1c(SCC(=O)Nc2ccccc2)nc2ccccc2c1=O	0.3	-0.9	-2.5	x	x	3.2
SMILES	CRFR2-BP ag	V1aR counter	OXTR agonist	TRPML3 ag	TRPN1 ag	OXTR potentiator
COc1ccccc1N1C(=O)c2cccc3c(C(=O)O)ccc(c23)C1=O	1.6	0.3	1.9	0.5	-0.9	4.8
COc1ccc(/C=C2\SC(=O)NC2=S)cc1OC	15.2	36.1*	29.3*	42.9*	73.8*	-13.5
Cc1ccc(C(=O)NC(=S)NNC(=O)c2ccc([N+](=O)[O-])cc2)cc1	94.0*	3.6	10.0	x	x	-7.2
CCN(CC(=O)Nc1ccc(C#N)cc1)CC(=O)Nc1ccc2c(c1)OCCO2	1.4	x	x	x	x	x
CCn1cnc2cc(NCc3ccc(Br)cc3)ccc21	51.8*	6.7	3.4	x	x	-16.4
CCCOc1ccc(-c2c(C(=O)N/N=C/c3ccc(OCC)cc3)nnn2-c2nonc2N)cc1	1.3	-0.1	0.9	0.4	-0.3	10.3
Cc1c(CC(Cl)(Cl)Cl)c2c(n1O)CC(C)(C)CC2=O	55.0*	11.1	13.4	1.6	0.9	-11.9
Cc1cc(NC(=O)C(C)C)ncc1NC(=O)CCc1ccccc1	141.0*	0.3	-0.1	0.4	1.4	-20.4
CC1(C)CC(=O)C(C2C3=C(CC(C)(C)CC3=O)Oc3c(Br)cc(Br)cc32)=C(O)C1 (configuration not stated)	82.4*	4.3	-0.6	x	x	-16.4
CS(=O)(=O)N(Cc1ccccc1)c1ccc(C(=O)N2CCOCC2)cc1	123.1*	1.4	1.1	0.1	0.4	-4.6
CC1(c2ccc(OC(F)F)cc2)NC(=O)N(CC(=O)Nc2ccc3c(c2)OCO3)C1=O (configuration not stated)	121.9*	45.4*	39.2*	26.4*	30.2*	-9.8
O=C(Nc1ccc(C(=O)NCCCN2CCCCC2)cc1)C1=CSCCO1	-0.9	0.8	0.5	x	x	-5.3
O=C(NNC(=O)c1ccc([N+](=O)[O-])cc1)c1ccc(Br)cc1	-0.1	-0.3	0.2	x	x	-6.5
Cc1ccc(C)c(NC(=O)c2ccccc2O)c1	62.5*	6.2	14.3	2.4	14.4	-18.9
O=Cc1c(N2CCN(CCO)CC2)nc2ccccn2c1=O	128.1*	0.2	0.4	x	x	2.0
O=C1c2ccccc2-c2cccc(NS(=O)(=O)c3ccc(C(F)(F)F)cc3)c21	96.8*	2.9	1.0	1.0	0.4	-7.2
N#C/C(=N\Nc1cccc([N+](=O)[O-])c1)C(=O)c1ccc(Br)cc1	21.7	7.5	11.5	5.2	12.5	-15.8
O=C(CCC(=O)N1CCOc2ccc(Cl)cc21)NCc1ccccc1	243.4*	0.3	-0.8	x	x	-0.3
CC1CN(S(=O)(=O)c2cc(C(=O)NCCC3=CCCCC3)ccc2Cl)CC(C)O1 (configuration not stated)	-1.0	0.0	-2.4	x	x	-10.2
CCOc1cccc2sc(N(CCCN(C)C)C(=O)c3ccc(S(=O)(=O)N4CCc5ccccc5C4)cc3)nc12	1.9	35.2*	25.1*	x	x	-16.5
CC[n+]1c(/C=C/Nc2ccccc2)oc2ccc(OC)cc21	-0.2	1.4	1.9	0.9	0.2	1.6
C=CCn1c(SCCCCCC)nc(O)cc1=O	0.7	-1.2	0.5	-0.1	-0.2	4.4
